Here are results for eleven molecules from ChEMBL document CHEMBL1126900, “Transformation of heterocyclic reversible monoamine oxidase-B inactivators into irreversible inactivators by N-methylation” (J Med Chem, 1993).

For orientation: kinact means the rate constant of inactivation at saturating inhibitor.

The target in the assay is T1, Amine oxidase [flavin-containing] B (Bos taurus, UniProt P56560).
T1 sequence (P56560 whole entry): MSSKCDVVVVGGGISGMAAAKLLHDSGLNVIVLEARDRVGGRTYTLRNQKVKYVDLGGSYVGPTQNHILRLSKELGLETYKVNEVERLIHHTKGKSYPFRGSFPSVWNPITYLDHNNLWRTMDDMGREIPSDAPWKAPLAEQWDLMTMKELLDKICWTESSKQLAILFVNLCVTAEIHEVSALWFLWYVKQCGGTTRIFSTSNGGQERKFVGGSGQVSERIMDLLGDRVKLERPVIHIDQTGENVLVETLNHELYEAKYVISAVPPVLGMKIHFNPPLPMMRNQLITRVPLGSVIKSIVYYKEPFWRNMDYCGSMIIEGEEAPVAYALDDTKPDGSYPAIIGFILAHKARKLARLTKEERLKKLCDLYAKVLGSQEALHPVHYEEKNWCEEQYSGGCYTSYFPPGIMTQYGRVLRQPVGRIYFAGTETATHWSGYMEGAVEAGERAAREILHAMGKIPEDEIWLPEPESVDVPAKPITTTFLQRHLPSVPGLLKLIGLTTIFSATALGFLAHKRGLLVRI
As to the kind of experiment: Kinetic constant for inactivation of MAO B from replot of half-lives of inactivation. As to conditions: for kinact: cattle. Summed up:
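Bovine liver MAO-B (specific activity 4–6 units/mg) preincubated at 25 °C with inactivator hydrochloride at various concentrations, or none (control), in 100 mM potassium phosphate pH 7.40 with 2.0 mM glutathione. Aliquots taken periodically and assayed with 0.50 mM cinnamylamine in 100 mM Tris pH 9.0, 25 °C. Activity corrected against control. KI and kinact obtained by Kitz–Wilson replot of inactivation half-lives.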

In the case of `NCC1CN(c2ccc(OCc3cccc(Cl)c3)cc2)C(=O)O1` (stereo unspecified), the Ki stood at 0.067 mM and the kinact is 0.00233 s⁻¹.

For `COc1ccc(N2CC(CN(C)C)CC2=O)cc1` (stereo unspecified), the Ki was 300 mM and the kinact was 5.83e-05 s⁻¹.

Regarding `COc1ccc([C@H]2C[C@@H](CN(C)C)OC2=O)cc1`, the Ki worked out at 200 mM and the kinact was 0.000283 s⁻¹.

In the case of `CNCC1CN(c2ccc(OC)cc2)C(=O)O1` (stereo unspecified), the Ki is 4.7 mM and the kinact was 3.17e-05 s⁻¹.

For `COc1ccc(N2CC(CN)OC2=O)cc1` (stereo unspecified), the kinact was 1.33e-05 s⁻¹.

With `CNCC1CC(=O)N(c2ccc(OC)cc2)C1` (stereo unspecified), the Ki was found to be 50 mM and the kinact was 5.83e-05 s⁻¹.

With `COc1ccc(N2CC(CN(C)C)OC2=O)cc1` (stereo unspecified), the Ki is 13.3 mM and the kinact was 5e-05 s⁻¹.

`COc1ccc(N2CC(CN)CC2=O)cc1` (stereo unspecified): the Ki was 6.7 mM and the kinact is 1.12e-05 s⁻¹.

In the case of `CNCC1CN(c2ccc(OCc3cccc(Cl)c3)cc2)C(=O)O1` (stereo unspecified), the Ki stood at 0.2 mM and the kinact was 0.000417 s⁻¹.

For `COc1ccc(C2CC(CN)OC2=O)cc1` (stereo unspecified), the Ki came out at 6.7 mM and the kinact was 7.33e-05 s⁻¹.

In the case of `CN(C)CC1CN(c2ccc(OCc3cccc(Cl)c3)cc2)C(=O)O1` (stereo unspecified), the Ki came out at 0.5 mM and the kinact is 0.00137 s⁻¹.
